These results are taken from ChEMBL document CHEMBL1795294, “Modulation of the activity of histone acetyltransferases by long chain alkylidenemalonates (LoCAMs)” (Bioorg Med Chem, 2011).

Active and inactive are the calls of the source. The rule behind the calls is not given here.

Series [1] concerns the target CREB-binding protein (Homo sapiens) (UniProt Q92793). Nature of the series: Inhibition of human recombinant KAT3A expressed in Escherichia coli BL21 using histone H4 peptide as substrate at 50 uM after 2 hrs relative to control. A digest of the protocol:
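Recombinant CBP fragment (aa 1098–1877) from E. coli BL21, affinity purified. Spotted on P81 paper in triplicate, washed with TCA/acetone, scintillation DPM compared with negative control, expressed as %.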

Series [2] deals with Histone acetyltransferase KAT2B (Homo sapiens) (UniProt Q92831). Put plainly: Increase of human recombinant KAT2B acetylation activity using histone H4 peptide as substrate at 50 uM after 2 hrs. Put shortly: (§1)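 Human PCAF (200 ng) in KAT buffer with 10 µg histone H4 peptide (aa 2–24), 20 µM acetyl-CoA with 0.5 µCi/mL [3H]-acetyl-CoA, and compound at 50 µM final, 2 h at 37 °C. Spotted on P81 paper in triplicate, washed with TCA then acetone, scintillation counted. Activity given as % of untreated control (100%).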
Chain of Histone acetyltransferase KAT2B (Homo sapiens) (Q92831 whole entry, looked up, the tested form may be a part): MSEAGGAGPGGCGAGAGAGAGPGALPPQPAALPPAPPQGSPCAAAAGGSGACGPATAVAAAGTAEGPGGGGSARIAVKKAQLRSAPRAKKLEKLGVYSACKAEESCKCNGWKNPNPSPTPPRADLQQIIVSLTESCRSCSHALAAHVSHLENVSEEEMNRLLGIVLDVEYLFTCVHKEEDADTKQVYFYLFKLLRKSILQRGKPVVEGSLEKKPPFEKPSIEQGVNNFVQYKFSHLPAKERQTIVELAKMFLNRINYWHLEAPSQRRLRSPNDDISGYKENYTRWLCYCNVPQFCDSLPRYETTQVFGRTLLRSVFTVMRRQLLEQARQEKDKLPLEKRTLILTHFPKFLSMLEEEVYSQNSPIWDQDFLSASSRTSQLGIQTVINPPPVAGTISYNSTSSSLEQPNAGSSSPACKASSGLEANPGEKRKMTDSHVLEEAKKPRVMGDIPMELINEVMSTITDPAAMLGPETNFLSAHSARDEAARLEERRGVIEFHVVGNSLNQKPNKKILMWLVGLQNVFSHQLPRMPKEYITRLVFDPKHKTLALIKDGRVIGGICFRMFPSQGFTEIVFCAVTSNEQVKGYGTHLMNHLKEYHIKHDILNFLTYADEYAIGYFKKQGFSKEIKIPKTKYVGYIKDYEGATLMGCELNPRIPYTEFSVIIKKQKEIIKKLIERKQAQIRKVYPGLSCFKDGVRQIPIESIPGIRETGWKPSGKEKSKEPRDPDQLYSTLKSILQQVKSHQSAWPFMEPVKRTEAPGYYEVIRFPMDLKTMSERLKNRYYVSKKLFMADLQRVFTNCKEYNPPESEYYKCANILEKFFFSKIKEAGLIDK

The subject of series [3] is U-937. Nature of the series: Inhibition of histone acetyltransferase in human U937 cells assessed as increase of histone H3 acetylation level at 50 uM after 15 mins by Western blotting. Format: cell-based. A digest of the protocol: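 U937 cells treated at 50 µM. Histones prepared by Triton extraction buffer lysis, then overnight 0.2 M HCl extraction at 4 °C, Bradford quantitation. Immunoblot with pan-acetyl-H3 antibody (1:1000), Ponceau Red staining as loading check.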

The target of series [4] is Histone deacetylase (Homo sapiens) (UniProt Q13547+O15379+Q9UBN7+Q92769+Q9UQL6+Q8WUI4+Q9BY41+Q96DB2+P56524+Q9UKV0+Q969S8). Nature of the series: Inhibition of HDAC in human U937 cells at 50 uM after 15 mins by Western blotting. In kind it is cell-based. The settings on record: U-937.
Series [5] relates to U-937. Put plainly: Cell cycle arrest in human U937 cells assessed as accumulation at S phase at 50 uM after 30 hrs using propidium iodide staining by flow cytometry. Format: functional, cell-based. A digest of the protocol: (§2)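 U937 cells kept at 200,000 cells/mL, 37 °C, 5% CO2, treated 30 h at 50 or 25 µM. Phase distribution by flow cytometry. Three independent experiments, mean ± SD.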

Series [6] deals with U-937. Put plainly: Induction of apoptosis in human U937 cells at 50 uM after 30 hrs using annexin V/propidium iodide double-staining by FACS analysis. Format: functional. Put shortly:
(§3)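 U937 cells at 200,000 cells/mL, 37 °C, 5% CO2, exposed 30 h at 50 or 25 µM. Dose–response runs used 5–200 µM, with IC50 taken as the concentration giving 50% apoptosis. Annexin V/propidium iodide double staining, apoptotic subpopulations counted by FACS. Three independent experiments, mean ± SD.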

The subject of series [7] is U-937. Nature of the series: Induction of apoptosis in human U937 cells after 30 hrs using annexin V/propidium iodide double-staining by FACS analysis. Format: functional, cell-based. The settings on record: U-937, 30 h. A digest of the protocol: as §3
Series [8] concerns U-937. Nature of the series: Induction of granulocytic differentiation in human U937 after […] using propidium iodide staining by FACS analysis. In kind it is functional, cell-based.
Series [9] relates to U-937. Nature of the series: Inhibition of histone acetyltransferase in human U937 cells assessed as inhibition of acetylation of histone H3 at K9 at 50 uM after 24 hrs by Western blotting. In kind it is cell-based. A digest of the protocol:
(§4)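 U937 cells treated 24 h at 50 µM. Acid-extracted histones (Triton buffer lysis, then 0.2 M HCl overnight at 4 °C) immunoblotted with site-specific antibodies (H3K9/K14/K18/K56ac, H4K5/K8/K16ac, pan-acetyl H4; 1:1000). Loading checked by Ponceau Red staining, or by histone H1 for pan-acetyl H4.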

In series [10] the test system is U-937. Put plainly: Inhibition of histone acetyltransferase in human U937 cells assessed as inhibition of acetylation of histone H3 at K14 at 50 uM after 24 hrs by Western blotting. In kind it is cell-based. A digest of the protocol:
as §4

Series [11] relates to U-937. Put plainly: Inhibition of histone acetyltransferase in human U937 cells assessed as inhibition of acetylation of histone H3 at K18 at 50 uM after 24 hrs by Western blotting. In kind it is cell-based. A digest of the protocol:
as §4

For series [12], the system named is U-937. Nature of the series: Inhibition of histone acetyltransferase in human U937 cells assessed as inhibition of acetylation of histone H3 at K56 at 50 uM after 24 hrs by Western blotting. In kind it is cell-based. A digest of the protocol:
as §4

The test system of series [13] is U-937. Nature of the series: Inhibition of histone acetyltransferase in human U937 cells assessed as inhibition of acetylation of histone H4 at K5 at 50 uM after 24 hrs by Western blotting. Format: cell-based. A digest of the protocol: as §4
In series [14] the test system is U-937. Nature of the series: Inhibition of histone acetyltransferase in human U937 cells assessed as inhibition of acetylation of histone H4 at K8 at 50 uM after 24 hrs by Western blotting. In kind it is cell-based. Put shortly:
as §4

Series [15] has as its system U-937. Nature of the series: Inhibition of histone acetyltransferase in human U937 cells assessed as inhibition of acetylation of histone H4 at K16 at 50 uM after 24 hrs by Western blotting. Format: cell-based. A digest of the protocol:
as §4

A further series addresses Albumin (Bos taurus, UniProt P02769). Nature of the series: Binding affinity to bovine serum albumin by surface plasmon resonance assay. The settings on record: cattle.
The target of series [16] is Histone acetyltransferase p300 (Homo sapiens) (UniProt Q09472). Put plainly: Binding affinity to immobilized His6-tagged human full-length KAT3B expressed in Sf9 cells by surface plasmon resonance assay.
Chain of Histone acetyltransferase p300 (Homo sapiens) (Q09472 whole entry, the tested form may be a part): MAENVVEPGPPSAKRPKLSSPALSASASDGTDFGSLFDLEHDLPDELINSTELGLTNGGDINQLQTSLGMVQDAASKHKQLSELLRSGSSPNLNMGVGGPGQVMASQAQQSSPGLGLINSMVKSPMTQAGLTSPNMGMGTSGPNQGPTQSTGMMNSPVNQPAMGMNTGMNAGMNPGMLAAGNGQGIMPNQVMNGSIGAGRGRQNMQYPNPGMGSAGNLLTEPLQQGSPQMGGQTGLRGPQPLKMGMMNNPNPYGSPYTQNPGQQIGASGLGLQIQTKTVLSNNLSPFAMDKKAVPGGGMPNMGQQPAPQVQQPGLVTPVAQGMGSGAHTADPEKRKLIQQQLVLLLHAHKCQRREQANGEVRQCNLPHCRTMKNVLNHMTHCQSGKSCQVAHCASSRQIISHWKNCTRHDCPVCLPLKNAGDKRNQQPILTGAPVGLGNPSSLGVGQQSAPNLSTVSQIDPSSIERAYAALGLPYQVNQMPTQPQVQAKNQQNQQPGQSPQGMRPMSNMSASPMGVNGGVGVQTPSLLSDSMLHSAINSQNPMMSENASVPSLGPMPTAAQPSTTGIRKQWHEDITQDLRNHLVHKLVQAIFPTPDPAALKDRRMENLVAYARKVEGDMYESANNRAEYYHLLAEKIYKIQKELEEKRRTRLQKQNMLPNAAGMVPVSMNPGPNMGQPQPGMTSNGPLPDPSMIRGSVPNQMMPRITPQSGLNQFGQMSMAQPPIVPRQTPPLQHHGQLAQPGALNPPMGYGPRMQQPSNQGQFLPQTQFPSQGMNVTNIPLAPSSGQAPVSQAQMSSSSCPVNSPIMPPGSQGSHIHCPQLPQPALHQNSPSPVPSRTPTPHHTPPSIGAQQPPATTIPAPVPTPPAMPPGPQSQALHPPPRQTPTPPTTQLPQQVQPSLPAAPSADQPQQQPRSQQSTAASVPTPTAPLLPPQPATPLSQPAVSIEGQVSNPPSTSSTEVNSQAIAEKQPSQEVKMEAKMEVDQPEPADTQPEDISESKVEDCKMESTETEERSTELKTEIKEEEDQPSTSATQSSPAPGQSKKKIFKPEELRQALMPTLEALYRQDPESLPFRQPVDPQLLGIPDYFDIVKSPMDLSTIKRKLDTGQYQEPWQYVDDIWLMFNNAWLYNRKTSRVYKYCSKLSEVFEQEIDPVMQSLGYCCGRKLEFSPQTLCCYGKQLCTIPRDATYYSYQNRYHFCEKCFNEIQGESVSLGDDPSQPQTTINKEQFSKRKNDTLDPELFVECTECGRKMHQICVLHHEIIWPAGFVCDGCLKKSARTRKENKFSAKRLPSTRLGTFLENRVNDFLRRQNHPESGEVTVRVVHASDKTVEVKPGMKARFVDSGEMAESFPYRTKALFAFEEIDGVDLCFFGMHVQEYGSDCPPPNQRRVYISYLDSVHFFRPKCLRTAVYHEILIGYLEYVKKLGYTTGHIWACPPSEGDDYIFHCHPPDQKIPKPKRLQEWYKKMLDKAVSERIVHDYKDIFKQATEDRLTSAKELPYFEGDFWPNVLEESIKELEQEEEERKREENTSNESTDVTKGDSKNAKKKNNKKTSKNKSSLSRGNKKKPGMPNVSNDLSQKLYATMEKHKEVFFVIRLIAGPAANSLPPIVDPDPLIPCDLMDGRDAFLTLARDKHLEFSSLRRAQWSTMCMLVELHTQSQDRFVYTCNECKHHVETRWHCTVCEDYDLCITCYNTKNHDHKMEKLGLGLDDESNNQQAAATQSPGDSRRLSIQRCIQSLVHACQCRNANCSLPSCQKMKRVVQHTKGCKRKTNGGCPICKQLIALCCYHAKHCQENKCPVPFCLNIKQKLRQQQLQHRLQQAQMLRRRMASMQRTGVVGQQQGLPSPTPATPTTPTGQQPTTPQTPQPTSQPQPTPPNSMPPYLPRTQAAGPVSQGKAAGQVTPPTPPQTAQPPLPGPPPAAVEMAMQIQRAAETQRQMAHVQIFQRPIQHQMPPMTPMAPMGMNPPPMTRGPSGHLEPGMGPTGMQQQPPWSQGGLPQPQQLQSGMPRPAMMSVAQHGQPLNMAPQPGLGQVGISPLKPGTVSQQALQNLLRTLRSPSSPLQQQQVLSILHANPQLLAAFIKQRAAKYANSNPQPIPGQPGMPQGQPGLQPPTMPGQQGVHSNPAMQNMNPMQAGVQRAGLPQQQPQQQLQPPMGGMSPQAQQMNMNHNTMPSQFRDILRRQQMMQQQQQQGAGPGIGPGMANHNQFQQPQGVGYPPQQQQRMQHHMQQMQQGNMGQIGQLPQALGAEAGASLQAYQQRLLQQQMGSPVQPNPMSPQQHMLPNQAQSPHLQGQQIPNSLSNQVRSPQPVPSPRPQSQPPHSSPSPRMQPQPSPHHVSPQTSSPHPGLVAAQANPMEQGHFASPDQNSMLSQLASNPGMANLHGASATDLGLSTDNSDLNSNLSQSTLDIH
Series [17] has the same target. Nature of the series: Binding affinity to His6-tagged immobilized human KAT3B catalytic domain expressed in Sf9 cells by surface plasmon resonance assay.
In series [18] the test system is MCF7. Put plainly: Inhibition of histone acetyltransferase in human MCF7 cells assessed as increase of alpha-tubulin acetylation level at 15 and 30 uM after 15 mins by Western blotting.
Series [19] has as its system MCF7. Put plainly: Inhibition of histone acetyltransferase in human MCF7 cells assessed as increase of alpha-tubulin acetylation level after 15 mins by Western blotting. Format: cell-based.
For series [20], the system named is U-937. Put plainly: Cell cycle arrest in human U937 cells assessed as accumulation at S phase at 25 uM after 30 hrs using propidium iodide staining by flow cytometry. In kind it is functional, cell-based. Put shortly: as §2
Series [21] deals with U-937. Nature of the series: Induction of apoptosis in human U937 cells at 25 uM after 30 hrs using annexin V/propidium iodide double-staining by FACS analysis. In kind it is functional, cell-based. A digest of the protocol:
as §3

Series [22] addresses Histone acetyltransferase KAT2B (Homo sapiens) (UniProt Q92831). Put plainly: Inhibition of human recombinant KAT2B using histone H4 peptide as substrate at 50 uM after 2 hrs. Put shortly: as §1
Series [23] concerns U-937. Nature of the series: Inhibition of histone acetyltransferase in human U937 cells assessed as increase of acetylation of histone H3 at K9 at 50 uM after 24 hrs by Western blotting. Format: cell-based. Put shortly:
as §4

The subject of series [24] is U-937. Put plainly: Inhibition of histone acetyltransferase in human U937 cells assessed as increase of acetylation of histone H3 at K18 at 50 uM after 24 hrs by Western blotting. Format: cell-based. Put shortly:
as §4

For series [25], the system named is U-937. Put plainly: Inhibition of histone acetyltransferase in human U937 cells assessed as increase of pan-acetylated histone H4 level at 50 uM after 24 hrs by Western blotting. In kind it is cell-based. A digest of the protocol:
as §4

Series [26] concerns MCF7. Nature of the series: Inhibition of histone acetyltransferase in human MCF7 cells assessed as increase of alpha-tubulin acetylation level at 15 uM after 15 mins by Western blotting. Format: cell-based. A digest of the protocol: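 MCF-7 cells grown in D-MEM at 200,000 cells/mL, 37 °C, 5% CO2, treated at 15 and 30 µM. Lysis in 50 mM Tris–HCl pH 7.4, 150 mM NaCl, 1% NP40, NaF, PMSF and protease inhibitors, 15 min at 4 °C. Bradford quantitation. Western blot with anti-acetyl-α-tubulin (1:1000), ERK1 as loading control.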

The test system of series [27] is U-937. Put plainly: Inhibition of histone acetyltransferase in human U937 cells assessed as increase of acetylation of histone H3 at K14 at 50 uM after 24 hrs by Western blotting. Format: cell-based. A digest of the protocol: as §4
Series [28] relates to U-937. Nature of the series: Inhibition of histone acetyltransferase in human U937 cells assessed as increase of acetylation of histone H3 at K56 at 50 uM after 24 hrs by Western blotting. Format: cell-based. A digest of the protocol:
as §4

The subject of series [29] is U-937. Nature of the series: Inhibition of histone acetyltransferase in human U937 cells assessed as increase of acetylation of histone H4 at K5 at 50 uM after 24 hrs by Western blotting. Format: cell-based. A digest of the protocol:
as §4

In series [30] the test system is U-937. Put plainly: Inhibition of histone acetyltransferase in human U937 cells assessed as increase of acetylation of histone H4 at K8 at 50 uM after 24 hrs by Western blotting. Format: cell-based. A digest of the protocol:
as §4

In series [31] the test system is U-937. Nature of the series: Inhibition of histone acetyltransferase in human U937 cells assessed as increase of acetylation of histone H4 at K16 at 50 uM after 24 hrs by Western blotting. In kind it is cell-based. A digest of the protocol: as §4

Chain of Albumin (P02769 whole entry): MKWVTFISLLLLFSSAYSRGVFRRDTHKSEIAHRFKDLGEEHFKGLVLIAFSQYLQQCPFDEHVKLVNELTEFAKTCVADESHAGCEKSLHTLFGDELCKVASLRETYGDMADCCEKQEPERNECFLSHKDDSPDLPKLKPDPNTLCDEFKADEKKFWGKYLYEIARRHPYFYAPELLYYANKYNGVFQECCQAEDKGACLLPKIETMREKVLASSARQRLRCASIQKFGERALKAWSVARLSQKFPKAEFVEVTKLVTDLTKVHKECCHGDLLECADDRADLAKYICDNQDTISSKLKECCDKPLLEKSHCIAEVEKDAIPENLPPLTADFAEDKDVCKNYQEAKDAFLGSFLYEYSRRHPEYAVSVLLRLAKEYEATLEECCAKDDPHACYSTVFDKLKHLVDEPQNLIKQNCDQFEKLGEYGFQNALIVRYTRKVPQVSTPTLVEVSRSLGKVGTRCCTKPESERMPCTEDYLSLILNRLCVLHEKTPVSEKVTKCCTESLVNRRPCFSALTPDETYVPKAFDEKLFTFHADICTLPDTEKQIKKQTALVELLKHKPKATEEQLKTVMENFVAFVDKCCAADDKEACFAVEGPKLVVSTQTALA

Regarding `CCCCCCCCCCCCCC=C(C(=O)OCC)C(=O)OCC`, the inhibition entry (in series [1]; with U-937 [3]; with U-937 [9]; in the series on U-937 [10]; in the series on U-937 [11]; in the series on U-937 [12]) was “Active” each time. For the same compound, the inhibition entry in the series with U-937 [13] and in the series on U-937 [15] was “Active” in each case. Further, the result (in [2]; with U-937 [5]) was Active. Besides, the inhibition result (in [4]; with U-937 [14]; with MCF7 [18]) was “inactive” throughout. Further, the Activity in the series with U-937 [6] is 51.8%; at Albumin, “Not Active”; in [16], “Dose-dependent effect”; in series [17] it was “Dose-dependent effect”. Also, the IC50 with U-937 [7] is 42.9 µM. For the same compound, the outcome in the series with U-937 [8] was inactive.
As to `CCCCCCCCCCCCCNC=C(C(=O)OCC)C(=O)OCC`, in series [1], the inhibition result was “Active”. The result in [2] was Active. The inhibition result in the series with MCF7 [19] was “Dose-dependent effect”. Besides, the outcome in the series on U-937 [20], with U-937 [21] and in the series with U-937 [8] was inactive.
On to `CCCCCCCCCCCC=C(C(=O)OCC)C(=O)OCC`, for which the inhibition entry (in series [1]; in [22]; in the series on U-937 [3]; in the series on U-937 [23]; in the series on U-937 [24]; in the series on U-937 [25]) was “Active” throughout. In addition, the inhibition entry in the series on U-937 [10], in the series with U-937 [12], in the series with U-937 [13] and with U-937 [15] was “Active” each time. Moreover, the outcome in the series with U-937 [5] was Active. For the same compound, the Activity in the series on U-937 [6] is 60.2%; at Albumin, “Not Active”; in [16], “Dose-dependent effect”. Moreover, the half-inhibitory concentration (IC50) in the series with U-937 [7] came to 84.2 µM. Moreover, the outcome (in the series on U-937 [8]; in series [17]) was inactive. In addition, the inhibition result with U-937 [14] and in the series with MCF7 [18] was “inactive” in each case.
For `CCCCCCCCCCCCCCCC(O)=C(C(=O)OCC)C(=O)OCC`, the inhibition result (in series [1]; in [22]; with MCF7 [26]) was “Active” throughout. Also, the result in the series with U-937 [20], in the series on U-937 [21] and with U-937 [8] was inactive.
Turning to `CCCCCCCCCCCCCCC=C(C(=O)OCC)C(=O)OCC`, the inhibition in series [1] was determined as 79%. For the same compound, the result (in [2]; in the series with U-937 [5]) was Active. In addition, the inhibition entry in the series with U-937 [3], in the series on U-937 [23], in the series with U-937 [24] and with U-937 [25] was “Active” in each case. The inhibition entry (in series [4]; in the series with U-937 [27]; in the series on U-937 [28]; in the series on U-937 [29]; in the series on U-937 [30]; with U-937 [31]) was “inactive” each time. In addition, the inhibition entry in the series with U-937 [14] and with MCF7 [18] was “inactive” in each case. The Activity is 94.4% with U-937 [6], “Not Active” on Albumin, “Dose-dependent effect” in series [16] and “Dose-dependent effect” in series [17]. In the series with U-937 [7], this compound displayed a half-inhibitory concentration (IC50) of 44.9 µM. Also, the outcome in the series with U-937 [8] was inactive.
